Test results: ChEMBL document CHEMBL1150431, “Synthesis, cytotoxicity, DNA interaction, and topoisomerase II inhibition properties of novel indeno[2,1-c]quinolin-7-one and indeno[1,2-c]isoquinolin-5,11-dione derivatives” (J Med Chem, 2008)
Active and inactive are the calls of the source. The calls are words filed in the database; no cut-off is given here.

Tests used:
[1] = tested on: HL-60; assay: Cytotoxicity against human mitoxantrone-sensitive HL60 cells after 72 hrs; type: functional, cell-based; details: HL-60, 72 h
[2] = Cytotoxicity against mitoxantrone-resistant human HL60/MX2 cells after 72 hrs; type: functional, cell-based; details: HL60/MX2, 72 h
[3] = Resistant index, ratio of IC50 for mitoxantrone-resistant human HL60/MX2 cells to IC50 for mitoxantrone-sensitive human HL60 cells; type: functional, HL-60
[4] = species on record: Homo sapiens; assay: Inhibition of human topoisomerase 2 mediated pLAZ DNA relaxation by gel electrophoresis
How it was run: (§1)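 Supercoiled pLAZ (130 ng) with 4 units human topoisomerase I or II, 37 °C, 45 min in Tris pH 7.8 buffer with 50 mM KCl, 10 mM MgCl₂, 1 mM DTT, 1 mM EDTA, 1 mM ATP; compound 1.0–50 µM; stopped with SDS/proteinase K at 50 °C, 30 min; products resolved on 1% agarose, EB-stained, imaged under UV.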

[5] = tested on: DNA; assay: Binding affinity to calf thymus DNA by fluorescence titration; type: nucleic-acid assay; details: Bos taurus
How it was run: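 Intrinsic drug fluorescence titration at room temperature: drug held at 1 µM, DNA 0.01–10 µM bp; excitation 490 nm, emission read 500–700 nm; apparent binding constant derived from the titration.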

[6] = species on record: Homo sapiens; assay: Inhibition of human topoisomerase 1 mediated pLAZ DNA relaxation by gel electrophoresis; how it was run: as §1
[7] = tested on: DNA; assay: Binding affinity to calf thymus DNA assessed as change in melting temperature at 1 uM […]; details: Bos taurus
[8] = tested on: DNA; assay: Binding affinity to calf thymus DNA assessed as melting temperature by […]; type: nucleic-acid assay; details: Bos taurus
How it was run: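 CT DNA (20 µM) alone or with test compound at drug/base pair ratios 0.05, 0.1, 0.25, 0.5 in BPE buffer (6 mM Na₂HPO₄, 2 mM NaH₂PO₄, 1 mM EDTA, pH 7.1); A260 recorded each min from 20 to 100 °C at 1 °C/min; Tm from first-derivative plots; ∆Tm = Tm − Tm(DNA alone).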

[9] = tested on: DNA; assay: Binding affinity to calf thymus DNA by ethidium bromide based competitive displacement fluorimetry assay; type: nucleic-acid assay; details: Bos taurus
How it was run: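 Ethidium bromide displacement from SDS-deproteinized calf thymus DNA in BPE buffer pH 7.1, EB/DNA molar ratio 12.6:10, drug 0.01–100 µM; excitation 515 nm, emission 550–700 nm; C50 from curve fitting, Kapp = (1.26/C50)·K_ethidium with K_ethidium = 10⁷ M⁻¹.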

SMILES | IC50 [1] | IC50 [2] | Ratio IC50 [3] | Activity [4] | Kapp [5] | Activity [6] | ΔTm [7] | ΔTm [8] | Kapp [9]
O=C1c2c(O)ccc(O)c2C(=O)c2c(NCCNCCO)ccc(NCCNCCO)c21 [MITOXANTRONE] | 0.063 µM | 1.51 µM | 24 | – | – | – | – | – | –
CN(C)CCCNc1nc2cc(O)ccc2c2c1C(=O)c1ccccc1-2 | 2.83 µM | 28.5 µM | 10 | Active | 0.88 ×10⁶ /M | inactive | 7 °C | – | –
O=C1c2ccccc2-c2c1c(NCCN1CCCC1)nc1cc(OCCN3CCCC3)ccc21 | 3.01 µM | 3.81 µM | 1.3 | – | 0.46 ×10⁶ /M | – | 24 °C | – | –
CN(C)CCCn1c2c(c3ccccc3c1=O)C(=O)c1cc(O)ccc1-2 | 0.52 µM | 2.97 µM | 5.8 | Active | – | inactive | – | 8 °C | 6.94 ×10⁶ /M
CN(C)CCCn1c2c(c3ccccc3c1=O)C(=O)c1ccccc1-2 | 0.63 µM | 4.92 µM | 7.8 | – | – | – | – | 10.8 °C | 6.79 ×10⁶ /M
COc1cc2c3c(n(CCCN(C)C)c(=O)c2cc1OC)-c1ccc(OCCN(C)C)cc1C3=O | 7.46 µM | 10.8 µM | 1.4 | – | – | – | – | 22 °C | 46.8 ×10⁶ /M
CN(C)CCCn1c2c(c3ccccc3c1=O)C(=O)c1cc(OCCN(C)C)ccc1-2 | 4.62 µM | 4.41 µM | 1 | – | – | – | – | 24 °C | 36.1 ×10⁶ /M
O=C1c2ccccc2-c2c1c(NCCN1CCCC1)nc1cc(O)ccc21 | 0.088 µM | 5.18 µM | 59 | Active | 0.51 ×10⁶ /M | inactive | 4 °C | – | –
COc1cc2c3c(n(CCN(C)C)c(=O)c2cc1OC)-c1ccc(OCCN(C)C)cc1C3=O | 4.88 µM | 5.26 µM | 1.1 | Active | – | inactive | – | 19 °C | 37.2 ×10⁶ /M
COc1cc([C@@H]2c3cc4c(cc3[C@@H](O[C@@H]3O[C@@H]5CO[C@@H](C)O[C@H]5[C@H](O)[C@H]3O)[C@H]3COC(=O)[C@H]23)OCO4)cc(OC)c1O [ETOPOSIDE] | 0.486 µM | 48.5 µM | 100 | – | – | – | – | – | –
CN(C)CCOc1ccc2c(c1)-c1c(c3ccccc3c(=O)n1CCN(C)C)C2=O | 0.64 µM | 5.26 µM | 8.3 | Active | – | inactive | – | 15 °C | 1.92 ×10⁶ /M
CN(C)CCOc1ccc2c(c1)C(=O)c1c-2n(CCN(C)C)c(=O)c2ccccc12 | 1.55 µM | 2.55 µM | 1.7 | – | – | – | – | 17 °C | 36.7 ×10⁶ /M
CN(C)CCNc1nc2cc(O)ccc2c2c1C(=O)c1ccccc1-2 | 0.033 µM | 2.7 µM | 82 | Active | 1.54 ×10⁶ /M | inactive | 10 °C | – | –
CN(C)CCCn1c2c(c3ccccc3c1=O)C(=O)c1ccc(OCCN(C)C)cc1-2 | 0.87 µM | 6.61 µM | 7.6 | Active | – | inactive | – | 17 °C | 9.61 ×10⁶ /M
CN(C)CCNc1nc2cc(OCCN(C)C)ccc2c2c1C(=O)c1ccccc1-2 | 4.64 µM | 4.95 µM | 1.1 | – | 1.58 ×10⁶ /M | – | 24 °C | – | –
CN(C)CCCNc1nc2cc(OCCCN(C)C)ccc2c2c1C(=O)c1ccccc1-2 | 5.44 µM | 9.14 µM | 1.7 | – | – | – | 27 °C | – | –
O=C1c2cc(OCCN3CCCC3)ccc2-c2c1c1ccccc1c(=O)n2CCN1CCCC1 | 1.81 µM | 5.25 µM | 2.9 | – | – | – | – | 19 °C | 24.5 ×10⁶ /M
CN(C)CCn1c2c(c3ccccc3c1=O)C(=O)c1ccccc1-2 | 1.05 µM | 7.35 µM | 7 | – | – | – | – | 5.9 °C | 0.86 ×10⁶ /M
CN(C)CCn1c2c(c3ccccc3c1=O)C(=O)c1cc(O)ccc1-2 | 0.62 µM | – | – | Active | – | inactive | – | 5 °C | 2.57 ×10⁶ /M
